Three molecules from ChEMBL document CHEMBL3352219, “Triterpenes from Alisma orientalis act as androgen receptor agonists, progesterone receptor antagonists, and glucocorticoid receptor antagonists” (Bioorg Med Chem Lett, 2014) can be followed below.

The test system of series [1] is HepG2. As to the kind of experiment: Cytotoxicity against human HepG2 cells. Format: cell-based.
For series [2], the target named is T1, Progesterone receptor (Homo sapiens) (UniProt P06401).
T1 sequence (whole entry): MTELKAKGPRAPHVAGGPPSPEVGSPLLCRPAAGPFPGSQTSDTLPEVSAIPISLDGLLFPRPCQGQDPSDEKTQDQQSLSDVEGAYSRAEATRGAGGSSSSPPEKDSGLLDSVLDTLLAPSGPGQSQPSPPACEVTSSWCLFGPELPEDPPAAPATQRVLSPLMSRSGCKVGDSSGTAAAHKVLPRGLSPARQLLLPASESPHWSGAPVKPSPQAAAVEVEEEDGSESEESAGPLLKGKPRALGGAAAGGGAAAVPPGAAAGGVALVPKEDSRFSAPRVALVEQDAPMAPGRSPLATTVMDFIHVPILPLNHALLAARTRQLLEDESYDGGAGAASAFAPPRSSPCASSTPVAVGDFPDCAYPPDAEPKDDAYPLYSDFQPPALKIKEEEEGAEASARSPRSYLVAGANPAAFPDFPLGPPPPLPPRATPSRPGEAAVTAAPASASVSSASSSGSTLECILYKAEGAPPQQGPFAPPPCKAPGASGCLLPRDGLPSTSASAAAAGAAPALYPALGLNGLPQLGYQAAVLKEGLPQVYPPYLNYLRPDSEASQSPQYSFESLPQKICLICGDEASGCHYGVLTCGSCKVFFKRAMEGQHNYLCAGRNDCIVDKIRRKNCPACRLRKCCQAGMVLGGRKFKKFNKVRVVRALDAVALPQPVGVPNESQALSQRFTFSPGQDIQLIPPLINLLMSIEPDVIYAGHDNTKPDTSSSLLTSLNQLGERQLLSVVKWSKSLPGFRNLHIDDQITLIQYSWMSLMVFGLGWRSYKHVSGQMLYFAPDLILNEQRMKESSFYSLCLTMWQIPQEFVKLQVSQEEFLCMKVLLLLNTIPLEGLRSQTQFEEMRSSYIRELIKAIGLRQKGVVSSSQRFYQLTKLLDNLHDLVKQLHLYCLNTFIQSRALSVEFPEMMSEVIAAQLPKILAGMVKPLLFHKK
As to the kind of experiment: Antagonist activity at progesterone receptor (unknown origin) expressed in human HepG2 cells assessed as reduction in progesterone-induced response at 100 nM by MMTV promoter-driven luciferase reporter gene assay. Format: cell-based. The procedure, abridged:
(§1)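 Triplicate HepG2 wells in phenol red-free, charcoal-stripped serum medium. Cotransfected with 2 µg pCMV-PR, 6 µg pMMTV-luc and 1 µg β-gal plasmid. Compound added with 10 nM progesterone for 24 h. Lysate luminescence normalized to β-galactosidase and expressed relative to progesterone alone (=1).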
A general note: A reporter such as luciferase makes a cellular process visible.

Series [3] concerns the target T2, Glucocorticoid receptor (Homo sapiens) (UniProt P04150).
T2 sequence (whole entry): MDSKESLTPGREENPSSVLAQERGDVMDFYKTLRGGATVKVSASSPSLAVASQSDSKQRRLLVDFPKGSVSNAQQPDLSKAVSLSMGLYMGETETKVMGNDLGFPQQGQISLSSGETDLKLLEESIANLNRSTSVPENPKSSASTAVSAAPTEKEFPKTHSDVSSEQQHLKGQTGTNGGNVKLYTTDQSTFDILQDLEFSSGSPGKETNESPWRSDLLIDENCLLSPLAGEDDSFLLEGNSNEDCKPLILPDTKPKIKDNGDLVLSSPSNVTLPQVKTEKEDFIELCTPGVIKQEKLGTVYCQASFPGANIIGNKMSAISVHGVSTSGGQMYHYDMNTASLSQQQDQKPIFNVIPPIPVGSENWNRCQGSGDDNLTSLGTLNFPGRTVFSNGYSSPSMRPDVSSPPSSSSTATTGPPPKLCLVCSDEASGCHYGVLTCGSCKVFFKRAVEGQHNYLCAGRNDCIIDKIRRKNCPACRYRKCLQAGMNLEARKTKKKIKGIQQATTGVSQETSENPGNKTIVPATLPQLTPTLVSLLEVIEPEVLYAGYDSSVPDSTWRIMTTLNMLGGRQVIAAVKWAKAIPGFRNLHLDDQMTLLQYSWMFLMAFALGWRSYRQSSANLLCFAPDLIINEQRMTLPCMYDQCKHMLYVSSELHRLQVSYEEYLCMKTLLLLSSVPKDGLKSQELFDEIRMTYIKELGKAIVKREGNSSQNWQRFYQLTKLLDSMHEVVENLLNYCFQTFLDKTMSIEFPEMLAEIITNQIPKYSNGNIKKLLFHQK
As to the kind of experiment: Antagonist activity at glucocorticoid receptor (unknown origin) expressed in human HepG2 cells assessed as reduction in dexamethasone-induced response at 100 nM by MMTV promoter-driven luciferase reporter gene assay. Conditions: in the assay text read “GRE promoter-driven” for “MMTV promoter-driven”. It counts as cell-based. The method in brief:
(§2)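 HepG2 in phenol red-free DMEM with charcoal-stripped FBS, triplicate wells. Transfected with 2 µg pCMV-GR, 6 µg pGRE-luc reporter and 1 µg β-gal control. Compound co-treated with 5 nM dexamethasone for 24 h. Luciferase/β-galactosidase ratio expressed relative to dexamethasone alone (=1).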

For series [4], the target named is T2, Glucocorticoid receptor (Homo sapiens). In words: Antagonist activity at glucocorticoid receptor (unknown origin) expressed in human HepG2 cells assessed as reduction in dexamethasone-induced response at 1 uM by MMTV promoter-driven luciferase reporter gene assay. Format: cell-based. The note with it: in the assay text read “GRE promoter-driven” for “MMTV promoter-driven”. The method in brief:
as §2

Series [5] addresses T1, Progesterone receptor (Homo sapiens). In words: Antagonist activity at progesterone receptor (unknown origin) expressed in human HepG2 cells assessed as reduction in progesterone-induced response at 10 uM by MMTV promoter-driven luciferase reporter gene assay. It counts as cell-based. The method in brief:
as §1

In series [6] the target is T2, Glucocorticoid receptor (Homo sapiens). As to the kind of experiment: Antagonist activity at glucocorticoid receptor (unknown origin) expressed in human HepG2 cells assessed as reduction in dexamethasone-induced response at 10 uM by MMTV promoter-driven luciferase reporter gene assay. It counts as cell-based. Conditions: in the assay text read “GRE promoter-driven” for “MMTV promoter-driven”. The procedure, abridged:
as §2

Series [7] deals with T1, Progesterone receptor (Homo sapiens). In words: Agonist activity at progesterone receptor (unknown origin) expressed in human HepG2 cells assessed as relative luciferase activity at 20 uM by MMTV promoter-driven luciferase reporter gene assay relative to progesterone. Format: cell-based.
Series [8] concerns the target T3, Androgen receptor (Homo sapiens) (UniProt P10275).
T3 sequence (whole entry): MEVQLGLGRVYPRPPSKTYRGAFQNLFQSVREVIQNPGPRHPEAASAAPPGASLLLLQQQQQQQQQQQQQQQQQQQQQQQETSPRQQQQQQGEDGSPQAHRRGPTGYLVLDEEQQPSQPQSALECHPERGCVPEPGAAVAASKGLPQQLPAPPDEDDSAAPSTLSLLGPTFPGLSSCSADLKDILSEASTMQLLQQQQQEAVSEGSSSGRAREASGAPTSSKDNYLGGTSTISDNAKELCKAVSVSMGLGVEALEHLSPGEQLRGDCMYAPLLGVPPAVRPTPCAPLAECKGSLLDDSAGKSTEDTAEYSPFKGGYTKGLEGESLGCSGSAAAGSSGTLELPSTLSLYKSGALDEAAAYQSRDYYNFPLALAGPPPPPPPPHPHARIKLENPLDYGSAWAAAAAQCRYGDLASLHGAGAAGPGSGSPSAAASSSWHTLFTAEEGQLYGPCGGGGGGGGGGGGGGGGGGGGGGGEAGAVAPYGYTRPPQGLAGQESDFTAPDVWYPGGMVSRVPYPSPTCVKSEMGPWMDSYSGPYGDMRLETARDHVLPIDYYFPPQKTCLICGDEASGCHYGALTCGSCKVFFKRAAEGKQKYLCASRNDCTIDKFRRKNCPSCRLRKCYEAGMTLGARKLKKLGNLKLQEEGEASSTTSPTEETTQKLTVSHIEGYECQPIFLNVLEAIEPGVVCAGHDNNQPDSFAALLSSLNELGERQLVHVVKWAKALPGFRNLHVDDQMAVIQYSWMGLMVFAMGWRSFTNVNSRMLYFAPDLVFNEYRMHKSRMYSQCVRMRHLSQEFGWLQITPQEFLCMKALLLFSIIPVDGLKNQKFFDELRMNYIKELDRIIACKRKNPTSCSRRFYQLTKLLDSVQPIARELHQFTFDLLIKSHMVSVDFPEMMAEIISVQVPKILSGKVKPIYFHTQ
As to the kind of experiment: Agonist activity at androgen receptor (unknown origin) expressed in human HepG2 cells assessed as relative luciferase activity at 1 uM by MMTV promoter-driven luciferase reporter gene assay relative to untreated vehicle control. Format: cell-based. The method in brief: (§3)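 HepG2 in phenol red-free DMEM with 10% charcoal-stripped FBS, plated in triplicate at 1 × 10^5 cells/well. After 24 h, transfected with 2 µg wild-type AR expression plasmid (pCMV-AR), 6 µg pMMTV-luc reporter and 1 µg β-galactosidase plasmid. Treated 24 h, then lysed. Luciferase normalized to β-gal and expressed relative to DMSO vehicle (=1).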

Series [9] has as its target T3, Androgen receptor (Homo sapiens). In words: Agonist activity at androgen receptor (unknown origin) expressed in human HepG2 cells assessed as relative luciferase activity at 100 nM by MMTV promoter-driven luciferase reporter gene assay relative to untreated vehicle control. Format: cell-based. The method in brief:
as §3

Series [10] has as its target T1, Progesterone receptor (Homo sapiens). In words: Antagonist activity at progesterone receptor (unknown origin) expressed in human HepG2 cells assessed as reduction in progesterone-induced response at 1 uM by MMTV promoter-driven luciferase reporter gene assay. It counts as cell-based. The procedure, abridged:
as §1

Series [11] deals with T2, Glucocorticoid receptor (Homo sapiens). In words: Agonist activity at glucocorticoid receptor (unknown origin) expressed in human HepG2 cells assessed as relative luciferase activity at 20 uM by GRE promoter-driven luciferase reporter gene assay relative to dexamethasone.

The source made the active and inactive calls. The rule behind the calls is not given here.

On to `C[C@H](C[C@H](O)[C@H]1OC1(C)C)C1=C2C[C@H](O)[C@H]3[C@@]4(C)CCC(=O)C(C)(C)[C@@H]4CC[C@]3(C)[C@@]2(C)CC1` [ALISOL B], for which, in series [1], the Activity result was “Toxic”.

In the case of `CC(=O)O[C@@H](C[C@@H](C)C1=C2[C@H](O)[C@H](O)[C@H]3[C@@]4(C)CCC(=O)C(C)(C)[C@@H]4CC[C@]3(C)[C@@]2(C)CC1=O)[C@H]1OC1(C)C`, the inhibition entry in series [2] and in [3] was “inactive” each time. For the same molecule, the Activity (% of dexamethasone control) in series [4] was 56%; in series [6], 30%. In addition, the values for the Activity (% of progesterone control) in series [5] and in series [10] were 64% and 71%, respectively. In addition, the result in [7], in [8], in [9] and in series [11] was inactive. Moreover, the Activity result in series [1] is given as “Non-toxic”.

Take `CC(=O)O[C@@H](C[C@@H](C)C1=C2C[C@H](O)[C@H]3[C@@]4(C)CCC(=O)C(C)(C)[C@@H]4CC[C@]3(C)[C@@]2(C)CC1)[C@@H](O)C(C)(C)O`: the inhibition entry in [2] and in [3] was “Active” throughout. Besides, the results for the Activity (% of dexamethasone control) in series [4] and in series [6] were 56% and 39%, respectively. The Activity (% of progesterone control) was 66% in series [5] and 82% in series [10]. Also, the outcome in series [7], in [8], in series [9] and in series [11] was inactive. Besides, the Activity entry in series [1] was “Non-toxic”.
